Values after ≈ are worked out from the molar mass of the structure shown.
Tests used:
[1] = tested on: Candida parapsilosis; test: Antifungal activity against Candida parapsilosis DSM 11224 after 48 hrs by M27-A3 CLSI method; type: functional
Method in brief: (§1)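 Broth microdilution in RPMI 1640, two-fold serial dilutions, final test range 0.125–64 µg mL-1 (fluconazole reference 0.0078–128 µg mL-1). Inoculum 1.0×10^3–1.5×10^3 cells mL-1 from yeasts grown 24 h at 35 °C on Sabouraud dextrose agar. Incubation 35 °C, read at 48 h. MIC = lowest concentration giving >50% turbidity decrease versus growth control. Run three times in triplicate. C. parapsilosis ATCC22019 served as QC.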

[2] = tested on: Pichia kudriavzevii; test: Antifungal activity against Candida krusei DSM 6128 after 48 hrs by M27-A3 CLSI method; type: functional; settings: DSM 6128, 48 h; method in brief: as §1
[3] = tested on: Candida albicans; test: Antifungal activity against Candida albicans after 48 hrs by M27-A3 CLSI method; type: functional; method in brief: as §1
[4] = tested on: Candida tropicalis; test: Antifungal activity against Candida tropicalis PMC 0910 after 48 hrs by M27-A3 CLSI method; type: functional; settings: PMC 0910, 48 h; method in brief: as §1
[5] = tested on: Nakaseomyces glabratus; test: Antifungal activity against Candida glabrata PMC 0805 after 48 hrs by M27-A3 CLSI method; type: functional; settings: PMC 0805, 48 h; method in brief: as §1
[6] = tested on: Candida tropicalis; test: Antifungal activity against Candida tropicalis DSM 11953 after 48 hrs by M27-A3 CLSI method; type: functional; settings: DSM 11953, 48 h; method in brief: as §1
[7] = tested on: Candida parapsilosis; test: Antifungal activity against Candida parapsilosis ATCC 22019 after 48 hrs by M27-A3 CLSI method; type: functional; settings: Lodderomyces parapsilosis, ATCC 22019, 48 h; method in brief: as §1
[8] = tested on: Candida; test: Antifungal activity against Candida sp. after 48 hrs by M27-A3 CLSI method; type: functional; method in brief: as §1
[9] = tested on: Candida albicans; test: Antifungal activity against Candida albicans ATCC 24433 after 48 hrs by M27-A3 CLSI method; type: functional; method in brief: as §1
[10] = tested on: Candida albicans; test: Antifungal activity against Candida albicans ATCC 10231 after 48 hrs by M27-A3 CLSI method; type: functional; settings: ATCC 10231, 48 h; method in brief: as §1
[11] = tested on: Pichia kudriavzevii; test: Antifungal activity against Candida krusei PMC 0613 after 48 hrs by M27-A3 CLSI method; type: functional; method in brief: as §1
[12] = tested on: Candida albicans; test: Antifungal activity against Candida albicans ATCC 76615 after 48 hrs by M27-A3 CLSI method; type: functional; settings: ATCC 76615, 48 h; method in brief: as §1
[13] = tested on: Candida albicans; test: Antifungal activity against Candida albicans ATCC 3153 after 48 hrs by M27-A3 CLSI method; type: functional; settings: ATCC 3153, 48 h; method in brief: as §1
[14] = tested on: Pichia kudriavzevii; test: Ratio MIC for fluconazole to compound for Candida krusei after 48 hrs by M27-A3 CLSI method; type: functional
[15] = Selectivity index, ratio of CC50 for human U937 cells to MIC for Candida Sp.; type: functional, U-937
Method in brief: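 SI = CC50 from the 48 h U937 MTT assay divided by the mean MIC across all Candida species. That MIC comes from CLSI M27-A3 broth microdilution in RPMI 1640, 35 °C, read at 48 h.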

[16] = tested on: Candida tropicalis; test: Antifungal activity against Candida tropicalis DSM11953 after 48 hrs by M27-A3 CLSI method
[17] = Cytotoxicity against human U937 cells after 48 hrs by MTT assay; type: cell-based, U-937
Method in brief: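 U937 human monocytic cells, 2×10^4 per well, in phenol-red-free RPMI 1640 with 10% FBS, L-glutamine, penicillin and streptomycin. Exposed 48 h at 37 °C, 5% CO2, to compounds dissolved in DMSO at final 8–128 µg mL-1, at least five concentrations, each in three replicates. MTT added for 3–4 h, crystals dissolved, OD read at 570 nm. CC50 taken against DMSO-only control. Means ± SD from three independent experiments.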

[18] = tested on: Candida parapsilosis; test: Antifungal activity against Candida parapsilosis after 48 hrs by M27-A3 CLSI method; type: functional; settings: Lodderomyces parapsilosis; method in brief: as §1
[19] = tested on: Nakaseomyces glabratus; test: Antifungal activity against Candida glabrata after 48 hrs by M27-A3 CLSI method; type: functional; method in brief: as §1
[20] = tested on: Candida tropicalis; test: Antifungal activity against Candida tropicalis after 48 hrs by M27-A3 CLSI method; type: functional; method in brief: as §1
[21] = tested on: Pichia kudriavzevii; test: Antifungal activity against Candida krusei after 48 hrs by M27-A3 CLSI method; type: functional; method in brief: as §1
[22] = Lodderomyces parapsilosis, DSM 11224, 48 h, read-out: MIC
[23] = Candida albicans, ATCC 24433, 48 h, read-out: MIC
[24] = Pichia kudriavzevii, PMC 0613, 48 h, read-out: MIC

| Compound | MIC [1, 22] | MIC [2] | MIC [3] | MIC50 [3] | MIC90 [3] | MIC [4] | MIC [5] | MIC [6] | MIC [7] | MIC [8] | MIC50 [8] | MIC90 [8] | MIC [9, 23] | MIC [10] | MIC [11, 24] | MIC [12] | MIC [13] | also measured |
| --- | --- | --- | --- | --- | --- | --- | --- | --- | --- | --- | --- | --- | --- | --- | --- | --- | --- | --- |
| O=C(Nc1cc(Cl)nc(Cl)c1)OC(Cn1ccnc1)c1ccc(Cl)cc1 (racemic) | > 64 µg/mL | > 64 µg/mL | 119 µg/mL (≈ 289 µM) | 128 µg/mL (≈ 311 µM) | 128 µg/mL (≈ 311 µM) | > 64 µg/mL | > 64 µg/mL | > 64 µg/mL | > 64 µg/mL | 121 µg/mL (≈ 294 µM) | 128 µg/mL (≈ 311 µM) | 128 µg/mL (≈ 311 µM) | > 64 µg/mL | > 64 µg/mL | > 64 µg/mL | > 64 µg/mL | > 64 µg/mL | – |
| CC(C)c1ccc(NC(=O)OC(Cn2ccnc2)c2ccc(Cl)cc2)cc1 (racemic) | > 64 µg/mL | > 64 µg/mL | 60 µg/mL (≈ 156 µM) | 64 µg/mL (≈ 167 µM) | 128 µg/mL (≈ 333 µM) | > 64 µg/mL | > 64 µg/mL | > 64 µg/mL | > 64 µg/mL | 115 µg/mL (≈ 299 µM) | 128 µg/mL (≈ 333 µM) | 128 µg/mL (≈ 333 µM) | 16 µg/mL (≈ 41.7 µM) | 4 µg/mL (≈ 10.4 µM) | > 64 µg/mL | > 64 µg/mL | 16 µg/mL (≈ 41.7 µM) | – |
| Cl.O=C(OC(Cn1ccnc1)c1ccc(Cl)cc1)c1cccc(C(F)(F)F)c1 (racemic) | 8 µg/mL | 32 µg/mL | 46.3 µg/mL | 8 µg/mL | 16 µg/mL | 0.5 µg/mL | 32 µg/mL | 32 µg/mL | > 64 µg/mL | 43.8 µg/mL | 32 µg/mL | 128 µg/mL | 8 µg/mL | 4 µg/mL | 32 µg/mL | > 64 µg/mL | 8 µg/mL | – |

Now from value to compound, other results behind:

| MIC [1, 22] | MIC [2] | MIC [3] | MIC50 [3] | MIC90 [3] | MIC [4] | MIC [5] | MIC [6] | MIC [7] | MIC [8] | MIC50 [8] | MIC90 [8] | MIC [9, 23] | MIC [10] | MIC [11, 24] | MIC [12] | MIC [13] | Compound | also measured |
| --- | --- | --- | --- | --- | --- | --- | --- | --- | --- | --- | --- | --- | --- | --- | --- | --- | --- | --- |
| 64 µg/mL (≈ 287 µM) | > 64 µg/mL | 112 µg/mL (≈ 503 µM) | 128 µg/mL (≈ 575 µM) | 128 µg/mL (≈ 575 µM) | > 64 µg/mL | > 64 µg/mL | > 64 µg/mL | > 64 µg/mL | 108 µg/mL (≈ 485 µM) | 128 µg/mL (≈ 575 µM) | 128 µg/mL (≈ 575 µM) | > 64 µg/mL | > 64 µg/mL | 16 µg/mL (≈ 71.9 µM) | > 64 µg/mL | > 32 µg/mL | OC(Cn1ccnc1)c1ccc(Cl)cc1 (racemic) | – |
| 8 µg/mL (≈ 22.2 µM) | > 64 µg/mL | 91.4 µg/mL (≈ 254 µM) | 64 µg/mL (≈ 178 µM) | 128 µg/mL (≈ 355 µM) | 32 µg/mL (≈ 88.8 µM) | > 64 µg/mL | > 64 µg/mL | 64 µg/mL (≈ 178 µM) | 85 µg/mL (≈ 236 µM) | 64 µg/mL (≈ 178 µM) | 128 µg/mL (≈ 355 µM) | ≥ 64 µg/mL | 32 µg/mL (≈ 88.8 µM) | 64 µg/mL (≈ 178 µM) | ≥ 64 µg/mL | ≥ 64 µg/mL | O=C(OC(Cn1ccnc1)c1ccccc1)c1cccc(C(F)(F)F)c1 (racemic) | – |
| – | 4 µg/mL (≈ 10.4 µM) | 4.4 µg/mL (≈ 11.4 µM) | 4 µg/mL (≈ 10.4 µM) | 8 µg/mL (≈ 20.7 µM) | – | 1 µg/mL (≈ 2.59 µM) | 1 µg/mL (≈ 2.59 µM) | 2 µg/mL (≈ 5.18 µM) | 2.5 µg/mL (≈ 6.47 µM) | 1 µg/mL (≈ 2.59 µM) | 8 µg/mL (≈ 20.7 µM) | – | 8 µg/mL (≈ 20.7 µM) | – | 4 µg/mL (≈ 10.4 µM) | 0.25 µg/mL (≈ 0.647 µM) | O=C(OC(Cn1ccnc1)c1ccc(F)cc1)c1ccc(-c2ccccc2)cc1 (racemic) | MIC [1]: 0.42 µg/mL (≈ 1.09 µM); Ratio [14]: 11; Selectivity Index [15]: 12; MIC [16]: 2.17 µg/mL (≈ 5.62 µM); CC50 at 48 h [17]: 41.5 µg/mL (≈ 107 µM); MIC [9]: 1.5 µg/mL (≈ 3.88 µM); MIC [18]: 1.3 µg/mL (≈ 3.36 µM); MIC [19]: 1 µg/mL (≈ 2.59 µM); MIC [20]: 4.08 µg/mL (≈ 10.6 µM); MIC [21]: 2.25 µg/mL (≈ 5.82 µM); MIC [11]: 0.83 µg/mL (≈ 2.15 µM) |
| – | 2 µg/mL (≈ 5.43 µM) | 3.7 µg/mL (≈ 10 µM) | 1 µg/mL (≈ 2.71 µM) | 8 µg/mL (≈ 21.7 µM) | – | 4 µg/mL (≈ 10.9 µM) | 0.25 µg/mL (≈ 0.679 µM) | 2 µg/mL (≈ 5.43 µM) | 2.1 µg/mL (≈ 5.7 µM) | 0.5 µg/mL (≈ 1.36 µM) | 4 µg/mL (≈ 10.9 µM) | – | 1 µg/mL (≈ 2.71 µM) | – | 4 µg/mL (≈ 10.9 µM) | 0.25 µg/mL (≈ 0.679 µM) | O=C(OC(Cn1ccnc1)c1ccccc1)c1ccc(-c2ccccc2)cc1 (racemic) | MIC [1]: 0.33 µg/mL (≈ 0.896 µM); Ratio [14]: 5; Selectivity Index [15]: >44.1; MIC [16]: 0.58 µg/mL (≈ 1.57 µM); CC50 at 48 h [17]: > 128 µg/mL; MIC [9]: 0.37 µg/mL (≈ 1 µM); MIC [18]: 0.7 µg/mL (≈ 1.9 µM); MIC [19]: 4 µg/mL (≈ 10.9 µM); MIC [20]: 0.5 µg/mL (≈ 1.36 µM); MIC [21]: 4.7 µg/mL (≈ 12.8 µM); MIC [11]: 0.67 µg/mL (≈ 1.82 µM) |
| 4 µg/mL (≈ 10.6 µM) | > 64 µg/mL | 27.7 µg/mL (≈ 73.2 µM) | 8 µg/mL (≈ 21.1 µM) | 16 µg/mL (≈ 42.3 µM) | > 64 µg/mL | > 64 µg/mL | 4 µg/mL (≈ 10.6 µM) | > 8 µg/mL | 52.9 µg/mL (≈ 140 µM) | 8 µg/mL (≈ 21.1 µM) | 128 µg/mL (≈ 338 µM) | 16 µg/mL (≈ 42.3 µM) | 8 µg/mL (≈ 21.1 µM) | 8 µg/mL (≈ 21.1 µM) | > 64 µg/mL | 2 µg/mL (≈ 5.29 µM) | O=C(OC(Cn1ccnc1)c1ccc(F)cc1)c1cccc(C(F)(F)F)c1 (racemic; 3b) | – |

Source: ChEMBL document CHEMBL1944618, “Synthesis and antifungal activity of a new series of 2-(1H-imidazol-1-yl)-1-phenylethanol derivatives” (Eur J Med Chem, 2012)
